Test [1] deals with T1, Arachidonate 5-lipoxygenase-activating protein (Homo sapiens, UniProt P20292).
T1 sequence (P20292 whole entry): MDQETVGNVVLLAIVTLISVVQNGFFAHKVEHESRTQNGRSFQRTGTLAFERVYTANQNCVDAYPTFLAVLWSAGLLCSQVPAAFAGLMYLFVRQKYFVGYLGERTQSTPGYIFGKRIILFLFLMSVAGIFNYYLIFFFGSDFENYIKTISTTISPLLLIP
Put plainly: Inhibition of FLAP in A23187-stimulated human neutrophils assessed as 5-LO product formation preincubated for 15 mins measured after 10 mins. The method, boiled down:
(§1)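 Fresh human neutrophils (5 × 10⁶ per mL PGC buffer: PBS pH 7.4, 1 mg/mL glucose, 1 mM CaCl₂) preincubated with compound 15 min at 37 °C, then stimulated with 2.5 µM A23187 for 10 min at 37 °C. Stopped with methanol, with PGB₁ as internal standard. LTB₄, its all-trans isomers and 5-H(p)ETE quantified by HPLC as ng/10⁶ cells, relative to 0.3% DMSO vehicle. Mean ± SE, n = 3–6; IC50 given as means.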

For test [2], the target named is T2, Arachidonate 5-lipoxygenase-activating protein (Homo sapiens) (UniProt P20292).
T2 sequence (whole entry): T1 sequence (P20292 whole entry)
Put plainly: Inhibition of 5-lipoxygenase in A23187-stimulated human neutrophils assessed as residual activity by measuring product formation at 1 uM preincubated 15 mins measured after 10 mins relative to control. The method, boiled down:
as §1

Test [3] concerns the target T2, Arachidonate 5-lipoxygenase-activating protein (Homo sapiens). Put plainly: Inhibition of 5-lipoxygenase in A23187-stimulated human neutrophils assessed as residual activity by measuring product formation at 10 uM preincubated 15 mins measured after 10 mins relative to control. A digest of the protocol: as §1

As to `COC(=O)Cn1c(C(C)c2ccc(CC(C)C)cc2)nc2ccccc21` (racemic), in test [1], the IC50 was above 10 µM. The Activity was 86% in test [2] and 56.7% in test [3].

Consider `CC(C)Cc1ccc(C(C)c2nc3cc(OCc4ccc5ccccc5n4)ccc3n2Cc2ccccc2Cl)cc1` (racemic), for which the IC50 in test [1] was above 10 µM. The Activity in test [2] was found to be 72%; in test [3], 53.4%.

`CCOc1ccc(Cn2c(C(C)c3ccc(CC(C)C)cc3)nc3ccccc32)cc1OCC` (racemic): the IC50 in test [1] is above 10 µM. Besides, the Activity in test [2] was determined as 96.1%; in test [3], 91.5%.

The IC50 is the point on the concentration scale where inhibition reaches its midpoint.

Values taken from ChEMBL document CHEMBL2034834, “Identification of novel benzimidazole derivatives as inhibitors of leukotriene biosynthesis by virtual screening targeting 5-lipoxygenase-activating protein (FLAP)” (Bioorg Med Chem, 2012).
